# What was measured:
# Type in all cases: functional
# [1] = Growth inhibition of human SF295 cells assessed as cell growth at 10^-8 M after 48 hrs by SRB assay; conditions: SF-295, 48 h, read-out: Activity
# [2] = Growth inhibition of human OVCAR4 cells assessed as cell growth at 10^-5 M after 48 hrs by SRB assay; conditions: OVCAR-4, 48 h, read-out: Activity
# IGROV-1 [3] = assay: Growth inhibition of human IGROV1 cells assessed as cell growth at 10^-8 M after 48 hrs by SRB assay; conditions: IGROV-1, 48 h, read-out: Activity
# SW-620 [4] = assay: Cytotoxicity against human SW620 cells after 48 hrs by SRB assay; conditions: SW-620, 48 h
# Summary of the method: (§1)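 NCI 60-cell-line panel of human tumour lines from nine cancer types. Continuous 48 h exposure at five 10-fold dilutions from 10^-4 to 10^-8 M, with 5-FU as positive control. SRB protein stain read spectrophotometrically at time zero, untreated control and each concentration. GI50, TGI and LC50 were derived from the [(Ti−Tz)/(C−Tz)]×100 growth relations, and out-of-range values are given as > or < the tested limits.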
# A498 [5] = assay: Growth inhibition of human A498 cells assessed as cell growth at 10^-7 M after 48 hrs by SRB assay; conditions: A498, 48 h, read-out: Activity
# Summary of the method: (§2)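 Five-dose NCI panel protocol. Each dose (10^-4 to 10^-8 M, 10-fold steps) was given as 48 h continuous exposure, and protein was measured by SRB staining. Percentage growth at each level is [(Ti−Tz)/(C−Tz)]×100, where Tz is time-zero absorbance and C is untreated control.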
# [6] = Growth inhibition of human Hs578T cells assessed as cell growth at 10^-8 M after 48 hrs by SRB assay; conditions: Hs-578T, read-out: Activity
# NCI-H226 [7] = assay: Cytotoxicity against human NCI-H226 cells after 48 hrs by SRB assay; conditions: NCI-H226, 48 h; summary of the method: as §1
# HCC 2998 = assay: Cytotoxicity against human HCC2998 cells after 48 hrs by SRB assay; conditions: HCC 2998, 48 h; summary of the method: as §1
# HCT-116 = assay: Growth inhibition of human HCT116 cells assessed as cell growth at 10^-7 M after 48 hrs by SRB assay; conditions: HCT-116, 48 h, read-out: Activity
# COLO 205 [8] = assay: Growth inhibition of human COLO205 cells assessed as cell growth at 10^-7 M after 48 hrs by SRB assay; conditions: COLO 205, 48 h, read-out: Activity; summary of the method: as §2
# COLO 205 [9] = assay: Growth inhibition of human COLO205 cells assessed as cell growth at 10^-6 M after 48 hrs by SRB assay; conditions: COLO 205, 48 h, read-out: Activity; summary of the method: as §2
# A498 [10] = assay: Growth inhibition of human A498 cells assessed as cell growth at 10^-6 M after 48 hrs by SRB assay; conditions: A498, 48 h, read-out: Activity; summary of the method: as §2
# IGROV-1 [11] = assay: Growth inhibition of human IGROV1 cells assessed as cell growth at 10^-5 M after 48 hrs by SRB assay; conditions: IGROV-1, 48 h, read-out: Activity
# MDA-MB-231 = assay: Growth inhibition of human MDA-MB-231 cells assessed as cell growth at 10^-8 M after 48 hrs by SRB assay; conditions: MDA-MB-231, 48 h, read-out: Activity
# [12] = Cytotoxicity against human Hs578T cells after 48 hrs by SRB assay; conditions: Hs-578T; summary of the method: as §1
# SNB-75 = assay: Growth inhibition of human SNB75 cells assessed as cell growth at 10^-6 M after 48 hrs by SRB assay; conditions: SNB-75, 48 h, read-out: Activity
# SF-295 = assay: Cytotoxicity against human SF295 cells after 48 hrs by SRB assay; conditions: SF-295, 48 h; summary of the method: as §1
# SW-620 [13] = assay: Growth inhibition of human SW620 cells assessed as cell growth at 10^-4 M after 48 hrs by SRB assay; conditions: SW-620, 48 h, read-out: Activity
# A498 [14] = assay: Growth inhibition of human A498 cells assessed as cell growth at 10^-8 M after 48 hrs by SRB assay; conditions: A498, 48 h, read-out: Activity; summary of the method: as §2
# [15] = Growth inhibition of human MOLT4 cells assessed as cell growth at 10^-8 M after 48 hrs by SRB assay; conditions: MOLT-4, 48 h, read-out: Activity
# [16] = Growth inhibition of human OVCAR3 cells assessed as cell growth at 10^-5 M after 48 hrs by SRB assay; conditions: OVCAR-3, 48 h, read-out: Activity
# ACHN = assay: Growth inhibition of human ACHN cells assessed as cell growth at 10^-5 M after 48 hrs by SRB assay; conditions: read-out: Activity; summary of the method: as §2
# T47D = assay: Cytotoxicity against human T47D cells after 48 hrs by SRB assay
# Summary of the method: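 NCI 60-cell-line panel, 48 h continuous exposure to five 10-fold dilutions from 10^-4 to 10^-8 M. SRB protein staining was read spectrophotometrically, with time-zero, untreated-control and treated absorbances. GI50, TGI and LC50 were derived from the percentage-growth formulas. Values outside the tested range are expressed as more or less than the maximum or minimum concentration.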
# [17] = Growth inhibition of human NCI-ADR-RES cells assessed as cell growth at 10^-7 M after 48 hrs by SRB assay; conditions: read-out: Activity
# SK-MEL-28 = assay: Growth inhibition of human SK-MEL-28 cells assessed as cell growth at 10^-8 M after 48 hrs by SRB assay; conditions: SK-MEL-28, 48 h, read-out: Activity
# 786-0 = assay: Cytotoxicity against human 786-0 cells after 48 hrs by SRB assay; conditions: 786-0, 48 h; summary of the method: as §1
# NCI-H226 [18] = assay: Growth inhibition of human NCI-H226 cells assessed as cell growth at 10^-6 M after 48 hrs by SRB assay; conditions: NCI-H226, 48 h, read-out: Activity
# [19] = read-out: LC50 (the source's name)
# [20] = read-out: pLC50 (the source's name) (converted)
smiles,measurement,setting,value
Cc1ccc(-c2nc3ccc(Cl)cc3c(=O)n2/N=C/c2ccccc2)cc1,growth at 0.01 µM,[1],91%
same,growth at 10 µM,[2],23%
same,growth at 0.01 µM,IGROV-1 [3],94%
same,GI50,SW-620 [4]; read-out: GI50,> 100 µM
same,CC50,SW-620 [4]; [19],> 100 µM
same,TGI,SW-620 [4]; read-out: TGI,> 100 µM
same,GI50,SW-620 [4]; read-out: pGI50 (converted),> 100 µM
same,CC50,SW-620 [4]; [20],> 100 µM
same,TGI,SW-620 [4]; read-out: pTGI,> 100 µM
same,growth at 0.1 µM,A498 [5],85%
same,growth at 0.01 µM,[6],87%
same,GI50,NCI-H226 [7]; read-out: GI50,5.14 µM
same,CC50,NCI-H226 [7]; [19],> 100 µM
same,TGI,NCI-H226 [7]; read-out: TGI,> 100 µM
same,GI50,NCI-H226 [7]; read-out: pGI50 (converted),5.13 µM
same,CC50,NCI-H226 [7]; [20],> 100 µM
same,TGI,NCI-H226 [7]; read-out: pTGI,> 100 µM
same,GI50,HCC 2998; read-out: GI50,> 100 µM
same,CC50,HCC 2998; [19],> 100 µM
same,TGI,HCC 2998; read-out: TGI,> 100 µM
same,GI50,HCC 2998; read-out: pGI50 (converted),> 100 µM
same,CC50,HCC 2998; [20],> 100 µM
same,TGI,HCC 2998; read-out: pTGI,> 100 µM
same,growth at 0.1 µM,HCT-116,96%
same,growth at 0.1 µM,COLO 205 [8],116%
same,growth at 1 µM,COLO 205 [9],119%
same,growth at 1 µM,A498 [10],85%
same,growth at 10 µM,IGROV-1 [11],34%
same,growth at 0.01 µM,MDA-MB-231,108%
same,GI50,[12]; read-out: GI50,2.62 µM
same,LC50 (concentration giving 50% net cell kill),[12]; read-out: LC50,> 100 µM
same,TGI,[12]; read-out: TGI,17.2 µM
same,GI50,[12]; read-out: pGI50 (converted),2.63 µM
same,LC50 (concentration giving 50% net cell kill),[12]; read-out: pLC50 (converted),> 100 µM
same,TGI,[12]; read-out: pTGI (converted),17.4 µM
same,growth at 1 µM,SNB-75,64%
same,GI50,SF-295; read-out: GI50,4.73 µM
same,CC50,SF-295; [19],> 100 µM
same,TGI,SF-295; read-out: TGI,> 100 µM
same,GI50,SF-295; read-out: pGI50 (converted),4.79 µM
same,CC50,SF-295; [20],> 100 µM
same,TGI,SF-295; read-out: pTGI,> 100 µM
same,growth at 100 µM,SW-620 [13],52%
same,growth at 0.01 µM,A498 [14],88%
same,growth at 0.01 µM,[15],103%
same,growth at 10 µM,[16],34%
same,growth at 10 µM,ACHN,10%
same,GI50,T47D; read-out: GI50,3.82 µM
same,CC50,T47D; [19],> 100 µM
same,TGI,T47D; read-out: TGI,> 100 µM
same,GI50,T47D; read-out: pGI50 (converted),3.8 µM
same,CC50,T47D; [20],> 100 µM
same,TGI,T47D; read-out: pTGI,> 100 µM
same,growth at 0.1 µM,[17],95%
same,growth at 0.01 µM,SK-MEL-28,102%
same,GI50,786-0; read-out: GI50,3.62 µM
same,CC50,786-0; [19],> 100 µM
same,TGI,786-0; read-out: TGI,> 100 µM
same,GI50,786-0; read-out: pGI50 (converted),3.63 µM
same,CC50,786-0; [20],> 100 µM
same,TGI,786-0; read-out: pTGI,> 100 µM
same,growth at 1 µM,NCI-H226 [18],79%

# From ChEMBL document CHEMBL3259728, “Design, synthesis and biological evaluation of some novel substituted quinazolines as antitumor agents” (2014)
